In one assay the target is T1, Adenosine receptor A3 (Homo sapiens, UniProt P0DMS8).
T1 sequence (P0DMS8 whole entry): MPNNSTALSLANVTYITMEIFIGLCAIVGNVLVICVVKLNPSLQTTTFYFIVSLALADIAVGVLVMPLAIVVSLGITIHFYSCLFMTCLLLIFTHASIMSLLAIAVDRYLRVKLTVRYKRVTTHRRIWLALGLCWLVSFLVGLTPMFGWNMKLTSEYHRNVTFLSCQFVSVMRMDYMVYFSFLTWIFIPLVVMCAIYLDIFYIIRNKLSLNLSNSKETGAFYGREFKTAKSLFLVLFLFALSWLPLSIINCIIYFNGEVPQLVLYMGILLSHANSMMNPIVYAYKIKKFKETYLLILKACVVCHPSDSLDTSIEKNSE
The assay is described as follows: Displacement of [125I]AB-MECA from human cloned adenosine A3 receptor expressed in CHO cells. The assay is classed as cell-based. A digest of the protocol: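 CHO cells stably expressing hA3. IC50 by non-linear regression over five displacer concentrations in triplicate, converted to Ki by Cheng-Prusoff. Ki values are means of four assays.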
(Displacement assays read how much labelled ligand stays bound in the presence of the test substance.)

For assay [1], the target named is T2, Adenosine receptor A2a (Homo sapiens, UniProt P29274). In words: Displacement of [125I]NECA from human adenosine A2A receptor expressed in CHO cells at 10uM. Type of assay: cell-based. The following applies: in the assay text read “[3H]NECA” for “[125I]NECA”. A digest of the protocol: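 hA2A stably expressed in CHO cells. Radioligand [3H]NECA (Kd 30 nM). Percentage inhibition of specific binding measured at 10 µM.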
T2 sequence (P29274 whole entry): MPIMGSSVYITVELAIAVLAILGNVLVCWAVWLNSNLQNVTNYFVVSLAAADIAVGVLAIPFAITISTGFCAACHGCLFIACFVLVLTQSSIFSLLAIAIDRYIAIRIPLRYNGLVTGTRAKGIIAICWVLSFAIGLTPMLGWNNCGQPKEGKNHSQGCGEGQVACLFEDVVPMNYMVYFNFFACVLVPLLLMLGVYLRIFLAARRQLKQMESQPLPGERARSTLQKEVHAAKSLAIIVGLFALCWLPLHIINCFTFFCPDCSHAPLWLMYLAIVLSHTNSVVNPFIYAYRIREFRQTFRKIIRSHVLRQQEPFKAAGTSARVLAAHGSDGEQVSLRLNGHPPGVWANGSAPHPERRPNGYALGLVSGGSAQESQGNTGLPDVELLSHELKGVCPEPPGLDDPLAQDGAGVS

The species named for the next assay is Bos taurus. The assay is described as follows: Displacement of [3H]CGS21680 from adenosine A2A receptor in bovine brain membrane at 10 uM. Type of assay: cell membranes. A digest of the protocol: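 Bovine striatal membranes, [3H]CGS 21680 (Kd 14 nM). Five displacer concentrations in triplicate, non-linear regression IC50, Cheng-Prusoff Ki, four assays. Single-point data are % inhibition at 10 µM.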

Assay [2] addresses T3, Adenosine receptor A1 (Bos taurus, UniProt P28190).
T3 sequence (P28190 whole entry): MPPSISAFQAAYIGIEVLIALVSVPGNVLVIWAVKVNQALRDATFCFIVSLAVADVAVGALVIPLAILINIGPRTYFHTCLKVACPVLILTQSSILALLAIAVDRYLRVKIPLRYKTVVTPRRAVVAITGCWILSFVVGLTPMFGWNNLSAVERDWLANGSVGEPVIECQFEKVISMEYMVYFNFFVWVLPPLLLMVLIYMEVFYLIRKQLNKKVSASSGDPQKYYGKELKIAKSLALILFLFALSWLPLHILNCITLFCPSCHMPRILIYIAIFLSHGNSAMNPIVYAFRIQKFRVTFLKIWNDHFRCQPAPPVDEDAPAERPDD
In words: Displacement of [3H]DPCPX from adenosine A1 receptor in bovine brain membrane.

The target of assay [3] is T4, Adenosine receptor A1 (Homo sapiens) (UniProt P30542).
T4 sequence (whole entry): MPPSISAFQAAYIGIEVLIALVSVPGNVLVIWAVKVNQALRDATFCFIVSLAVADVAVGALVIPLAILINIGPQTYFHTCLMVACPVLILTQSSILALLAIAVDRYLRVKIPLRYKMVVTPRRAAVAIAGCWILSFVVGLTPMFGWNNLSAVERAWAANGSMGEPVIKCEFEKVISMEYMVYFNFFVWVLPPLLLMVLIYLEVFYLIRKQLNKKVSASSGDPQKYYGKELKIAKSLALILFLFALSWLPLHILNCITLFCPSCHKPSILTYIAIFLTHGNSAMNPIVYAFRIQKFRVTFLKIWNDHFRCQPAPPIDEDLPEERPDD
In words: Displacement of [3H]DPCPX from human cloned adenosine A1 receptor expressed in CHO cells at 10 uM.

The target of assay [4] is T5, Adenosine receptor A1 (Bos taurus) (UniProt P28190).
T5 sequence (whole entry): T3 sequence (P28190 whole entry)
The assay is described as follows: Displacement of [125I]DPCPX from adenosine A1 receptor in bovine brain membrane at 10 uM. Type of assay: cell membranes. Particulars: in the assay text read “[3H]DPCPX” for “[125I]DPCPX”. A digest of the protocol:
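Bovine cerebral cortical membranes, [3H]DPCPX (Kd 0.3 nM). IC50 from five displacer concentrations in triplicate, Ki by Cheng-Prusoff, means of four assays. Single-point data are % inhibition of specific binding at 10 µM.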

For assay [5], the target named is T6, Adenosine receptor A1 (Homo sapiens, UniProt P30542).
T6 sequence (P30542 whole entry): T4 sequence (whole entry)
The assay is described as follows: Displacement of [3H]DPCPX from human cloned adenosine A1 receptor expressed in CHO cells.

Assay [6] addresses T2, Adenosine receptor A2a. In words: Displacement of [3H]NECA from human cloned adenosine A2A receptor expressed in CHO cells.
Assay [7] addresses T7, Adenosine receptor A3 (Homo sapiens) (UniProt P0DMS8).
T7 sequence (whole entry): T1 sequence (P0DMS8 whole entry)
In words: Displacement of [125I]AB-MECA from human cloned adenosine A3 receptor expressed in CHO cells at 1 uM. Type of assay: cell-based. A digest of the protocol: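 CHO cells stably expressing hA3. Displacement of [125I]AB-MECA (Kd 1.4 nM). IC50 by non-linear regression over five displacer concentrations in triplicate, converted to Ki by Cheng-Prusoff. Ki values are means of four assays. Single-point data are % inhibition of specific binding at 1 µM.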

Assay [8] is described as follows: Displacement of [3H]CGS21680 from adenosine A2A receptor in bovine brain membrane. The assay is classed as cell membranes, Bos taurus.

The term Ki denotes a measure of affinity in units of concentration, obtained from inhibition or displacement. Read a high Ki as a looser hold on the target. `O=c1n(-c2ccccc2)nc2c(NS(=O)(=O)c3ccccc3)nc3ccccc3n12`: the Ki worked out at 0.0322 µM on Adenosine receptor A3 and 0.157 µM on Adenosine receptor A1 [2]. In addition, the Activity at Adenosine receptor A2a [1] stood at 27%; in the assay filed under Bos taurus, 35%; in assay [3] it was 0%.
In turn, `COC(=O)c1ccc(C(=O)Nc2nc3ccccc3n3c(=O)n(-c4ccc(OC)cc4)nc23)cc1` showed a Ki at Adenosine receptor A3 of 1.37 µM. In addition, the Activity in [4] was found to be 30.5%; in the assay filed under Bos taurus, 41%.
Turning to `COc1ccc(-n2nc3c(NC(=O)c4ccncc4)nc4ccccc4n3c2=O)cc1`, the Ki was 0.068 µM on Adenosine receptor A3, 0.236 µM at Adenosine receptor A1 [2], 0.779 µM on Adenosine receptor A1 [5] and 0.397 µM at Adenosine receptor A2a [6]. The Activity in the assay listed under Bos taurus turned out to be 44%.
`COc1ccc(-n2nc3c(NS(=O)(=O)c4ccccc4)nc4ccccc4n3c2=O)cc1`: the results for the inhibitory constant (Ki) at Adenosine receptor A3, on Adenosine receptor A1 [2] and on Adenosine receptor A1 [5] were 0.0022 µM, 4.7 µM and 2.7 µM, respectively. The results for the Activity at Adenosine receptor A2a [1] and in the assay listed under Bos taurus were 23% and 16%, respectively.
Turning to `O=C(Nc1nc2c([N+](=O)[O-])cccc2n2c(=O)n(-c3ccccc3)nc12)c1ccncc1`, the Activity in assay [7] came out at 0%; in assay [4] it was 37.5%; in the assay filed under Bos taurus, 22%.
For the molecule `O=C(Nc1nc2ccccc2n2c(=O)n(-c3ccccc3)nc12)c1ccncc1`, the Ki on Adenosine receptor A3 worked out at 0.0061 µM; in assay [8], 0.812 µM; at Adenosine receptor A1 [2], 0.057 µM; at Adenosine receptor A1 [5], 2.38 µM; at Adenosine receptor A2a [6] it was 0.188 µM.
In the case of `COc1ccc(-n2nc3c(NC(=O)NCc4ccccc4)nc4ccccc4n3c2=O)cc1`, the values for the Ki on Adenosine receptor A3, at Adenosine receptor A1 [2] and at Adenosine receptor A1 [5] were 0.065 µM, 0.0208 µM and 4.21 µM, respectively. The Activity at Adenosine receptor A2a [1] is 23%; in the assay filed under Bos taurus it was 12%.
Regarding `O=C(NCc1ccccc1)Nc1nc2ccccc2n2c(=O)n(-c3ccccc3)nc12`, the Ki on Adenosine receptor A3 turned out to be 0.0835 µM; in assay [8], 0.173 µM; on Adenosine receptor A1 [2], 0.0041 µM; on Adenosine receptor A1 [5], 0.0123 µM; at Adenosine receptor A2a [6], 0.158 µM.
As for `O=C(Nc1nc2ccccc2n2c(=O)n(-c3ccccc3)nc12)c1ccccc1`, the Activity in the assay listed under Bos taurus turned out to be 53%.
For `O=C(Nc1nc2ccccc2n2c(=O)n(-c3ccccc3)nc12)c1cccc(I)c1`, the figures for the Activity (in [7]; in the assay listed under Bos taurus) were 36% and 35%, respectively. Moreover, the Ki at Adenosine receptor A1 [2] was 0.473 µM.
`COc1ccc(-n2nc3c(OCc4ccccc4)nc4ccccc4n3c2=O)cc1`: the affinity at Adenosine receptor A3 corresponds to a Ki of 0.0064 µM. In addition, the Activity on Adenosine receptor A2a [1] turned out to be 4%; in assay [4], 53%; in the assay filed under Bos taurus, 41%; in assay [3], 54%.
For `O=c1n(-c2ccccc2)nc2c(NS(=O)(=O)c3ccccc3)nc3c([N+](=O)[O-])cccc3n12`, the Ki worked out at 0.1 µM at Adenosine receptor A3 and 0.21 µM on Adenosine receptor A1 [2]. In the assay listed under Bos taurus, this molecule showed an Activity of 25%.
With `COc1ccc(-n2nc3c(NS(C)(=O)=O)nc4ccccc4n3c2=O)cc1`, on Adenosine receptor A3, the Ki came out at 0.493 µM. For the same molecule, the Activity in assay [4] is 6%; in the assay listed under Bos taurus, 0%.
Consider `CS(=O)(=O)Nc1nc2ccccc2n2c(=O)n(-c3ccccc3)nc12`, for which the Ki is 1.43 µM at Adenosine receptor A3 and 0.164 µM at Adenosine receptor A1 [2]. Besides, the Activity in the assay filed under Bos taurus was determined as 32%.
Turning to `O=C(NCc1ccccc1)Nc1nc2c([N+](=O)[O-])cccc2n2c(=O)n(-c3ccccc3)nc12`, the Ki was found to be 0.063 µM on Adenosine receptor A3 and 0.0046 µM at Adenosine receptor A1 [2]. The Activity was found to be 20% on Adenosine receptor A2a [1], 46.5% in the assay listed under Bos taurus and 4% in assay [3].
The like results for `O=c1n(-c2ccccc2)nc2c(OCc3ccccc3)nc3ccccc3n12` were, in that order, 0.021 µM, 0.055 µM, 10%, 19% and 46%.
On to `COc1ccc(-n2nc3c(N(S(C)(=O)=O)S(C)(=O)=O)nc4ccccc4n3c2=O)cc1`, for which the Ki on Adenosine receptor A3 is 0.387 µM. Further, the Activity in [4] came out at 6.2%; in the assay filed under Bos taurus, 17%.
As for `COC(=O)c1ccc(C(=O)Nc2nc3ccccc3n3c(=O)n(-c4ccccc4)nc23)cc1`, the Activity in assay [7] is 41%; in the assay filed under Bos taurus, 36%. The same molecule returned an inhibition constant (Ki) on Adenosine receptor A1 [2] of 0.106 µM.
As to `CCCn1c(=O)c2[nH]c(C3CCCC3)nc2n(CCC)c1=O` [1,3-DIPROPYL-8-CYCLOPENTYLXANTHINE [DPCPX]], in assay [8], the affinity corresponds to a Ki of 0.337 µM. That is a sub-micromolar value.
For `CS(=O)(=O)Nc1nc2c([N+](=O)[O-])cccc2n2c(=O)n(-c3ccccc3)nc12`, the Activity in assay [7] was determined as 37%; in the assay listed under Bos taurus, 25%. Moreover, the Ki on Adenosine receptor A1 [2] was found to be 2.84 µM.
For `O=C(NC(=O)c1ccccc1)Nc1nc2ccccc2n2c(=O)n(-c3ccccc3)nc12`, the inhibition constant Ki on Adenosine receptor A3 was determined as 1.3 µM; in assay [8], 0.379 µM; at Adenosine receptor A1 [2] it was 0.101 µM.
The like results for `O=C(Nc1cccc(I)c1)Nc1nc2ccccc2n2c(=O)n(-c3ccccc3)nc12` were, in that order, 0.953 µM, 1.8 µM and 0.359 µM.

These data come from ChEMBL document CHEMBL1150363, “Synthesis, ligand-receptor modeling studies and pharmacological evaluation of novel 4-modified-2-aryl-1,2,4-triazolo[4,3-a]quinoxalin-1-one derivatives as potent and selective human A3 adenosine receptor antagonists” (Bioorg Med Chem, 2008).
